Measured values: paper PMC3182491 (Investigational new drugs, 2010)
Several values for one entry are separate records, joined by “and”; a condition that tells them apart may be missing. Identical values can stand only once.

Key:
Format in all cases: in vivo
[1] = Pharmacokinetics after single oral administration in healthy dogs; settings: dog, 1 mg/kg oral, individual dogs A-F; 1 mg/kg
How it was run: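 Same six dogs in crossover, two-week washout. Test compound in 2-hydroxypropyl-β-cyclodextrin/sterile water was given once at 1.0 mg/kg as a 5-min oral slurry. Plasma was sampled at 0, 15, 30, 45, 60, 120, 240, 480, 720 min and 24 h and quantified by LC-ES/MS/MS. A one-compartment absorption model gave K01 and K10, Cmax and Tmax; Clo = dose/AUC0-inf; F = AUC oral/AUC IV × dose ratio.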

[2] = Plasma concentration during 48-hour IV constant rate infusion in healthy dogs; settings: dog, IV CRI
[3] = Toxicity assessment of 48-hour IV constant rate infusion in healthy dogs; settings: dog
How it was run: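 Four healthy dogs from the kinetic study received IV test compound as a 10-min loading dose, then a constant-rate maintenance infusion for 48 h. […] Haematologic, non-haematologic and gastrointestinal effects were checked weekly for 4 weeks.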

## C=CCc1cccc(/C=N/NC(=O)CN2CCN(Cc3ccccc3)CC2)c1O [PAC-1]
[1]
  t1/2 K10 (terminal elimination half-life): 2.02 h and 1.83 h and 1.86 h and 2.40 h and 1.97 h and 2.42 h
[2]; average LD 5.8 mg/kg and MD 2.3 mg/kg/hour, n=4
  plasma concentration after 6 hours of infusion: 10.7 ± 2.0 µM
[2]; following completion of the first 24 hours
  plateau plasma concentration: ~ 18 µM
[3]; 48-hour CRI, 4 week monitoring, n=4
  gastrointestinal toxicity: no clinically overt gastrointestinal toxicity
[3]; 48-hour CRI, Day 0
  ALT: 46.7 ± 34.1 U/L
  Calcium: 10.3 ± 0.1 mg/dL
  Creatinine: 0.9 ± 0.2 mg/dL
  Hematocrit: 53.0 ± 3.8%
  Lymphocyte: 1.9 ± 0.3 ×10^3
  Neutrophil: 5.4 ± 1.0 ×10^3
  Phosphorous: 3.7 ± 0.4 mg/dL
  Platelet: 1.9 ± 0.4 ×10^5
  WBC: 8.2 ± 1.5 ×10^3
[3]; 48-hour CRI, Day 7
  ALT: 57.0 ± 34.6 U/L
  Calcium: 10.5 ± 0.3 mg/dL
  Creatinine: 1.0 ± 0.3 mg/dL
  Hematocrit: 55.4 ± 1.3%
  Lymphocyte: 1.3 ± 0.2 ×10^3
  Neutrophil: 5.0 ± 0.5 ×10^3
  Phosphorous: 2.9 ± 0.9 mg/dL
  Platelet: 1.8 ± 0.3 ×10^5
  WBC: 7.0 ± 0.4 ×10^3
[3]; 48-hour CRI, Day 14
  ALT: 56.3 ± 46.7 U/L
  Calcium: 10.2 ± 0.4 mg/dL
  Creatinine: 0.9 ± 0.1 mg/dL
  Hematocrit: 49.3 ± 6.0%
  Lymphocyte: 1.9 ± 0.7 ×10^3
  Neutrophil: 4.3 ± 0.9 ×10^3
  Phosphorous: 3.6 ± 0.3 mg/dL
  Platelet: 2.0 ± 0.4 ×10^5
  WBC: 7.0 ± 0.4 ×10^3
[3]; 48-hour CRI, Day 21
  ALT: 49.7 ± 29.0 U/L
  Calcium: 10.4 ± 0.4 mg/dL
  Creatinine: 1.0 ± 0.2 mg/dL
  Hematocrit: 50.6 ± 3.4%
  Lymphocyte: 1.5 ± 0.2 ×10^3
  Neutrophil: 5.9 ± 0.3 ×10^3
  Phosphorous: 3.4 ± 0.4 mg/dL
  Platelet: 2.2 ± 0.8 ×10^5
  WBC: 8.4 ± 0.6 ×10^3
[3]; IV CRI, n=4
  tolerability of CRI giving ≥ 10 µM for ≥ 24 hours: well-tolerated by all dogs
